From PubChem
SIRT5 block: sirtuin-5 (human) deacylase inhibition | Q9NXA8 | Purified SirT5, succinyl-peptide AMC, trypsin-coupled fluorescence | inhibition, % at 15 µM | 330,000 tested, 1.1% active | AID 652115; in the data active = inhibition above about 15%; inconclusive = no clear call, values can overlap the other calls
Target sequence (Q9NXA8 whole entry, looked up): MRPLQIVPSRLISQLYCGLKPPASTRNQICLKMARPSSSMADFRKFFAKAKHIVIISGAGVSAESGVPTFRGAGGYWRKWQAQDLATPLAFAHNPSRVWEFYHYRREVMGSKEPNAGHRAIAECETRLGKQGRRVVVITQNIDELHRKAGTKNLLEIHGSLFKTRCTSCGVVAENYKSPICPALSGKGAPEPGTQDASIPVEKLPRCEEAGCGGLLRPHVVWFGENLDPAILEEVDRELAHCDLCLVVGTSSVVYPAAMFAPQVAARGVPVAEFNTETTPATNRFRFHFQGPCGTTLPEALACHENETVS
DENV2 CPE rescue: inhibitors of DENV2 cytopathic effect | AID 651640 | 350,000 tested, 1.7% active | DENV2-infected cells, cytopathic effect rescue, plate reader | CPE inhibition, % at 9.99 µM; in the data active = CPE inhibition above about 20%, passing the limit was not always enough; inconclusive = no clear call, values can overlap the other calls; tested in BHK-21 cells
E-selectin induc: E-selectin induction on HUVECs | P16581 | HUVEC E-selectin immunofluorescence imaging; normalized: neutral wells 0, TNF-alpha wells 100 | activation, % at 7.58 µM | 260,000 tested, 0.37% active | AID 686992;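 active = mean E-selectin-positive cell signal at least 10% of the positive control, reached in at least 60% of replicates, without over 20% cell loss; inconclusive = no rule given, readout overlaps actives, possibly toxicity-flagged; inactive = the rest, including those meeting only one limit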
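Read-out: % PE-positive cells | Test system: HUVEC | Doses: One compound dose added by pin transfer | Buffer or medium: EGM-2 over gelatin coat | Signal: Immunofluorescence imaging | Benchmarks: TNF-alpha, DMSO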
Numbers stand for hits; - = inactive; ? = inconclusive; . = no result shown; ! = not confirmed by another sample. Rows were chosen to be rich in hits. Some 2.8% of all compounds tested hit in one or more screens of this group.

SMILES	SIRT5 block	DENV2 CPE rescue	E-selectin induc
CN1C(=O)c2cc(NS(C)(=O)=O)ccc2OC[C@@H]2O[C@H](CC(=O)NC3CCCCC3)CC[C@H]21	-	-	-
COC(=O)c1cn(CCNC(=O)[C@H](Cc2ccccc2)NS(=O)(=O)c2ccc(C)cc2)nn1	-	-	.
COc1ccc(-n2c(=S)[nH]c3ncccc3c2=O)cc1	15.2	-	-
C/C=C/c1ccc([C@@H]2[C@@H](CO)N[C@@H]2CN(CC(C)C)C(=O)c2ccccn2)cc1	18	-	-
Cn1c(=O)c2cc(S(=O)(=O)NC(C(=O)Nc3cccc(F)c3)c3ccccc3)ccc2n(C)c1=O (stereo unspecified)	.	77.6	-
COc1ccc(S(=O)(=O)N(C)C[C@@H]2Oc3ccc(NS(C)(=O)=O)cc3CC(=O)N([C@@H](C)CO)C[C@@H]2C)cc1	-	-	.
C[C@@H]1CN([C@H](C)CO)C(=O)Cc2cc(NC(=O)Nc3ccc(F)cc3)ccc2O[C@@H]1CN(C)S(=O)(=O)c1cn(C)cn1	.	.	84.8
CCCCn1c(N)c(N(CC(C)C)C(=O)c2ccc(S(=O)(=O)N3CCCCC3)cc2)c(=O)[nH]c1=O	-	-	58
O=C(NNc1ccccc1)C(CCO)C(=O)NNc1ccccc1	112	-	.
COc1ccc(C2C(C(=O)Nc3ccc(F)cc3)=C(C)Nc3nc(CCCO)nn32)cc1 (stereo unspecified)	.	28.5	.
CN(Cc1cccc([N+](=O)[O-])c1)Cc1cccc2ccccc12	-	-	-
CO[C@H]1CN(C)C(=O)c2ccc(NC(=O)c3cc(C)on3)cc2OC[C@H](C)N(CC2CC2)C[C@@H]1C	-	-	-
CO[C@@H]1CN(C)C(=O)c2ccc(NC(C)=O)cc2OC[C@H](C)N(S(=O)(=O)c2cn(C)cn2)C[C@H]1C	-	-	-
CC(=O)N1[C@@H](CO)[C@@H](c2ccc(C3=CCCC3)cc2)[C@@H]1CNC(=O)CN(C)C	.	-	-
CCO[C@@H]1OC(C(=O)NC2CC2)=C[C@H](C2CCCCC2)[C@H]1CCCO	.	.	-
COc1ccc(S(=O)(=O)Nc2ccc3c(c2)C(=O)N([C@@H](C)CO)C[C@H](C)[C@@H](CN(C)Cc2ccc4c(c2)OCO4)OCCCC[C@H](C)O3)cc1	-	-	-
Cc1ccc(-c2cnc3c(c2)C(=O)N([C@@H](C)CO)C[C@H](C)[C@@H](CN(C)C(=O)c2ccccc2)O3)cc1	-	-	-
COc1ccc2c3c(n(C)c2c1)[C@H](CO)N(Cc1ccccc1F)CC31CCN(C(=O)C2CCC2)CC1	-	-	-
O=C(COc1ccc(-n2ccnc2)cc1)Nc1cccc(Cl)c1	23	-	-
c1ccc(OCc2nc(-c3ccncc3)no2)cc1	-	-	-
COc1ccccc1C#Cc1ccc([C@H]2[C@H](CO)N3CCCCN(C(=O)C4CC4)C[C@@H]23)cc1	-	-	.
CC1Cc2ccccc2N1C(=O)CCn1cccn1 (stereo unspecified)	-	-	.
CO[C@H]1CN(C)C(=O)c2ccc(NC(=O)c3ccc(Oc4ccccc4)cc3)cc2OC[C@H](C)NC[C@H]1C	-	-	-
O=C(O)C1=C[C@@H](C2CCCC2)C[C@@H](OCCCCO)O1	-	-	.
CN1C(=O)c2cc(NC(=O)C3CCC3)ccc2OC[C@H]2O[C@H](CC(=O)NCCc3ccncc3)CC[C@@H]21	-	-	-
SMILES	SIRT5 block	DENV2 CPE rescue	E-selectin induc
COc1ccc(NC(=O)Nc2ccc3c(c2)C(=O)N([C@H](C)CO)C[C@H](C)[C@@H](CN(C)C(=O)Cc2ccccc2)OCCCC[C@H](C)O3)cc1	-	58	-
Cc1cccc(-c2ccc([C@@H]3[C@@H](CO)N4CCCCN(S(=O)(=O)c5cccc(C)c5)C[C@H]34)cc2)c1	-	-	-
O=C(C[C@@H]1CC[C@H](NS(=O)(=O)c2ccc(F)cc2)[C@@H](CO)O1)NCc1ccncn1	-	-	-
C[C@@H]1CN([C@H](C)CO)S(=O)(=O)c2ccc(C3=CCCCC3)cc2O[C@H]1CN(C)C(=O)C1CCC1	-	-	-
CC(NC(=O)CCc1ccccc1)c1ccc2c(c1)OCO2 (stereo unspecified)	-	28.6	-
COc1cccc(S(=O)(=O)N[C@H]2C=C[C@H](CC(=O)NCc3ccncc3)O[C@H]2CO)c1	-	28	-
O=C(C[C@H]1C[C@@H]2c3cc(NC(=O)c4cccnc4)ccc3O[C@@H]2[C@@H](CO)O1)NC1CCCC1	-	-	-
CCCN1C[C@H](C)[C@H](OC)CN(C)C(=O)c2ccc(NC(=O)CC(F)(F)F)cc2OC[C@@H]1C	.	33.5	-
COc1ccc(CNC(=O)C[C@H]2C[C@@H]3c4cc(NS(C)(=O)=O)ccc4O[C@@H]3[C@@H](CO)O2)cc1	-	-	-
C[C@@H]1CCCCO[C@@H](CN(C)C(=O)Nc2ccc3c(c2)OCO3)[C@H](C)CN([C@H](C)CO)C(=O)c2cc(NC(=O)NC3CCCCC3)ccc2O1	.	-	-
O=C(CCc1nnc(Cc2cccc(C(F)(F)F)c2)o1)NCC(F)(F)F	18	-	.
C[C@@H]1CCCCO[C@@H](CN(C)C)[C@H](C)CN([C@@H](C)CO)C(=O)c2cc(N(C)C)ccc2O1	-	.	-
O=C(CC1CC1)N1CC[C@H]2[C@H](CO)Nc3ccc(-c4ccccc4)cc3[C@H]21	-	-	-
CC(C)NC(=O)Nc1ccc2c(c1)C(=O)N([C@H](C)CO)C[C@@H](C)[C@H](CN(C)C(=O)c1ccncc1)OCCCC[C@@H](C)O2	-	-	-
C[C@H]1CN([C@@H](C)CO)S(=O)(=O)c2ccc(C#Cc3ccc(F)cc3)cc2O[C@H]1CN(C)C(=O)NC1CCCC1	-	-	-
CN1CCN(C(=O)C[C@@H]2CC[C@H]3[C@@H](COc4ccc(NC(=O)C5CCCCC5)cc4C(=O)N3C)O2)CC1	-	-	-
O=C(NCC1CC1)[C@H]1[C@H](CO)[C@H]2Cn3c(ccc(-c4ccccc4F)c3=O)[C@@H]1N2Cc1cccnc1	-	-	-
C[C@H]1CCCCO[C@H](CN(C)C(=O)Nc2ccc(C(F)(F)F)cc2)[C@@H](C)CN([C@@H](C)CO)C(=O)c2cc(NS(=O)(=O)c3cccs3)ccc2O1	-	-	-
COc1cc(OC)cc(C(=O)NNc2nc3cc4c(cc3s2)OCO4)c1	-	-	-
Cc1ccc(S(=O)(=O)N(C)C[C@H]2Oc3cc(-c4cccc(F)c4)ccc3S(=O)(=O)N([C@@H](C)CO)C[C@@H]2C)cc1	?	-	-
CCN(C[C@@H]1N[C@H](CO)[C@H]1c1ccccc1)C(=O)c1ccncc1	-	25.7	-
